Test [1] can be described thus: Antiproliferative activity against human WHCO1 cells after 48 hrs by MTT assay. In kind it is functional, cell-based. The settings on record: WHCO1, 48 h. The gist of the method: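 WHCO1 cells (oesophageal SCC line) kept in DMEM with 10% FBS, no antibiotics, 37 °C, 5% CO2. Seeded 2 × 10^3 cells/well, dosed next day at 0.5–200 µM in 0.1% DMSO final; DMSO-only controls. After 48 h, MTT added for 4 h, then SLS/HCl overnight, A595 read. IC50 from variable-slope sigmoidal fit; mean ± SD of three independent determinations.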

Test [2] deals with WHCO1. The test can be described thus: Growth inhibition of human WHCO1 cells at 34 uM after 6 days by Roche xCelligence method. The test is classed as functional, cell-based. Put shortly: (§1)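 Real-time impedance (xCelligence) of WHCO1 cells seeded at 5000/well. Compound added 24 h after plating in 0.1% DMSO at 34, 100 or 113 µM; DMSO-only controls. Growth then tracked continuously for a further six days. Each curve is the average of three replicates.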

The test system of test [3] is WHCO1. Put plainly: Induction of apoptosis in human WHCO1 cells at 10 uM after 16 hrs by Roche cell death ELISA method. The test is classed as functional, cell-based. Put shortly: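 Quadruplicate wells of 5 × 10^3 WHCO1 cells dosed next day at 10 µM in 0.1% DMSO for 16 h; DMSO-only controls. Cytoplasmic fraction assayed for histone-associated DNA fragments by sandwich ELISA (anti-histone-biotin/anti-DNA-POD, 2 h at room temperature, ABTS 15 min). Absorbance read at 405 and 495 nm.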

Test [4] in a line: Ratio of Z-ajeone IC50 to compound IC50 for human WHCO1 cells. In kind it is functional.
Test [5] relates to WHCO1. The test can be described thus: Growth inhibition of human WHCO1 cells at 10 uM up to 5 days by Roche xCelligence method. In kind it is functional, cell-based. The gist of the method: (§2)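 xCelligence impedance monitoring of WHCO1 growth: 2500 cells/well, treated 24 h after plating with 10 µM compound in 0.1% DMSO. DMSO-only controls. Growth followed continuously as impedance; the system records for up to seven days.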

Test [6] is described as follows: Induction of apoptosis in human WHCO1 cells assessed as caspase 3 activation using Ac-DEVD-AFC as substrate at 25 uM after 24 hrs by fluorimetry relative to control. The test is classed as functional. The gist of the method:
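WHCO1 cells (1.8 × 10^6) seeded in triplicate and dosed next day at 25 µM with 0.1% DMSO for 24 h. Controls received medium or 0.1% DMSO. Lysates captured on anti-caspase-3 coated wells for 1 h at 37 °C, then fluorogenic substrate added. Fluorescence (ex 390/em 505 nm) read at 0 and 120 min at 37 °C; activity is the ΔFU.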

The nature of test [7]: Induction of cell cycle arrest in human WHCO1 cells assessed as G0/G1 phase cells at 10 uM after 16 hrs by flow cytometry (reference value: 29.2 +/- 5.2%). The test is classed as functional. (In general: A flow cytometer gives signals particle by particle.)
A short description of test [8]: Induction of cell cycle arrest in human WHCO1 cells assessed as G2/M phase cells at 10 uM after 16 hrs by flow cytometry (reference value: 25.5 +/- 3.7%). In kind it is functional.
Test [9] deals with WHCO1. The test can be described thus: Growth inhibition of human WHCO1 cells at 100 uM after 6 days by Roche xCelligence method. The test is classed as functional, cell-based. Put shortly:
as §1

Test [10] in a line: Induction of cell cycle arrest in human WHCO1 cells assessed as S phase cells at 10 uM after 16 hrs by flow cytometry (reference value: 45.3 +/- 1.9%). The test is classed as functional.
In test [11] the test system is WHCO1. The test can be described thus: Growth inhibition of human WHCO1 cells at 10 uM up to 2 days by Roche xCelligence method. The test is classed as functional, cell-based. The following applies: in the assay text read “up to 5 days” for “up to 2 days”. The gist of the method:
as §2

Test [12] deals with WHCO1. The test can be described thus: Growth inhibition of human WHCO1 cells at 113 uM after 6 days by Roche xCelligence method. The test is classed as functional, cell-based. The gist of the method: as §1

Calls of active or inactive are those of the source. No cut-off for these calls is given here.

In turn, `C=CCSSC=CC[S+]([O-])Cc1ccccc1` (mixture of isomers) had an IC50 in test [1] of 8.9 µM.

Compound `C=CCSS/C=C\C[S+]([O-])CCCOCc1ccc(OC)cc1` (stereo not drawn) displayed a 50% inhibitory concentration (IC50) in test [1] of 21 µM.

As to `COc1ccc(C[S+]([O-])CC=CSSCc2ccc(F)cc2)cc1` (mixture of isomers), in test [1], the half-maximal inhibitory concentration (IC50) was found to be 16 µM.

Take `COc1ccc(CSSCCC[S+]([O-])Cc2ccc(OC)cc2)cc1` (stereo not drawn): half-maximal inhibition in test [1] (IC50) was put at 16 µM. Besides, in the test on WHCO1 [2], the “growth inhibition (GI)” value was “Active”.

`C=CCSS/C=C\C[S+]([O-])CCCN1C(=O)c2ccccc2C1=O` (stereo not drawn) came in with an IC50 in [1] of 33 µM.

`C=CCSS/C=C/C[S+]([O-])CCCN1C(=O)c2ccccc2C1=O` (stereo not drawn): the IC50 in test [1] came to 68 µM.

`C=CCSS/C=C/C[S+]([O-])CCCOCc1ccc(OC)cc1` (stereo not drawn): 18 µM corresponded to half-maximal inhibition in test [1] (IC50).

With `COc1ccc(CSSC=CC[S+]([O-])Cc2ccc(OC)cc2)cc1` (stereo not drawn), the result in the test on WHCO1 [3] was Active. Further, in test [4], the “Ratio IC50” value amounted to 12. Besides, the “growth inhibition (GI)” value with WHCO1 [5] and in the test with WHCO1 [9] was “Active” in each case. The compound also showed a half-maximal inhibitory concentration (IC50) in test [1] of 2.1 µM. In addition, in test [6], the “fold change (FC)” value came out at 3. The Activity in [7] was determined as 8.03%; in [8], 78.6%; in [10], 13.5%.

In turn, `C=CCSSC=CC[S+]([O-])C(C)(C)C` (mixture of isomers) registered a concentration for half-maximal inhibition (IC50) in test [1] of 23 µM.

On to `CCC[S+]([O-])C/C=C\SSC` (stereo not drawn), for which the IC50 in [1] was 26 µM.

Compound `O=c1[nH]cc(F)c(=O)[nH]1` [FLUOROURACIL] had an IC50 in test [1] of 7.9 µM.

As to `C=CCSS/C=C\C[S+]([O-])CC=C` (stereo not drawn) [(Z)-Ajoene], 25 µM corresponded to half-maximal inhibition in test [1] (IC50). The “growth inhibition (GI)” value in the test with WHCO1 [11] was “inactive”.

`CCCSS/C=C\C[S+]([O-])CCC` (stereo not drawn) had an IC50 in test [1] of 18 µM.

As to `CCC[S+]([O-])C/C=C/SSC` (stereo not drawn), the half-inhibitory concentration (IC50) in test [1] turned out to be 28 µM.

Compound `COc1ccc(C[S+]([O-])CC=CSSCc2ccccc2)cc1` (mixture of isomers) displayed an IC50 in [1] of 3.1 µM.

Consider `COc1ccc(CSCC=CSSCc2ccc(OC)cc2)cc1`, for which the outcome with WHCO1 [3] was Active. In addition, the IC50 in test [1] was 0.7 µM. Moreover, the “growth inhibition (GI)” value with WHCO1 [2] is “Active”. In addition, the Activity in [7] was found to be 9.73%; in [8], 74.4%; in test [10], 15.9%.

In test [1], `COc1ccc(CS/C=C\C[S+]([O-])Cc2ccc(OC)cc2)cc1` (stereo not drawn) displayed an IC50 of over 200 µM. Further, in the test on WHCO1 [2], the “growth inhibition (GI)” value is “inactive”. Besides, the results for the Activity in test [7], in test [8] and in test [10] were 19.5%, 17.4% and 63.1%, respectively.

For `C=CCSS/C=C/C[S+]([O-])CCCO` (stereo not drawn), the half-inhibitory concentration (IC50) in test [1] was found to be 27 µM.

In test [1], `COc1ccc(CS/C=C/C[S+]([O-])Cc2ccc(OC)cc2)cc1` (stereo not drawn) came in with a half-inhibitory concentration (IC50) of over 200 µM. In addition, the “growth inhibition (GI)” value with WHCO1 [2] was “inactive”. In addition, the results for the Activity in test [7], in test [8] and in [10] were 21.5%, 11.4% and 67%, respectively.

The compound `C=CCSSC=CC[S+]([O-])Cc1ccc(OC)cc1` (mixture of isomers) came in with an IC50 in [1] of 7.4 µM.

In the case of `C=CCSS/C=C/C[S+]([O-])CCC` (stereo not drawn), the IC50 in test [1] stood at 37 µM.

With `CCCSS/C=C/C[S+]([O-])CCC` (stereo not drawn), the IC50 in [1] stood at 24 µM.

Consider `C=CCSS/C=C/C[S+]([O-])CC=C` (stereo not drawn) [AJOENE], for which, in test [1], the IC50 is 39 µM. In the test on WHCO1 [11], the “growth inhibition (GI)” value is “inactive”.

Consider `COc1ccc(CSC=CCSCc2ccc(OC)cc2)cc1`, for which the “growth inhibition (GI)” value in the test with WHCO1 [12] was “inactive”. This compound also yielded a 50% inhibitory concentration (IC50) in test [1] of over 200 µM.

On to `C=CCSS/C=C\C[S+]([O-])CCC` (stereo not drawn), for which the 50% inhibitory concentration (IC50) in test [1] came out at 23 µM.

In the case of `C=CCSS/C=C\C[S+]([O-])CCCO` (stereo not drawn), the concentration for half-maximal inhibition (IC50) in test [1] amounted to 38 µM.

Turning to `COc1ccc(CSCCCSSCc2ccc(OC)cc2)cc1`, in the test on WHCO1 [12], the “growth inhibition (GI)” value was “inactive”. The compound also came in with an IC50 in test [1] of over 200 µM.

What is called IC50 is the concentration at which inhibition is half-maximal.

These data come from ChEMBL document CHEMBL1949537, “Structure-activity studies on the anti-proliferation activity of ajoene analogues in WHCO1 oesophageal cancer cells” (Eur J Med Chem, 2012).
